Measurements taken from ChEMBL document CHEMBL1221230, “Inhibition of eukaryotic translation elongation by cycloheximide and lactimidomycin” (Nat Chem Biol, 2010).
The source made the active and inactive calls. No cut-off for these calls is given here.

Tests used:
Saccharomyces cerevisiae [1] = assay: Antimicrobial activity against Saccharomyces cerevisiae J47alpha; assay type: functional, organism-based
Procedure, shortened: (§1)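 Four isogenic S. cerevisiae strain pairs, each differing only by presence or absence of cyh2, exposed to varying compound concentrations; growth read by optical density; IC50 derived per strain, resistance as ratio between paired strains.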

[2] = target: T1, Elongation factor 1-alpha 1 (Homo sapiens) (UniProt P68104); assay: Inhibition of eEF1A-mediated tRNA binding to ternary complex at 200 uM after 10 mins by filtration binding assay
T1 sequence (whole entry): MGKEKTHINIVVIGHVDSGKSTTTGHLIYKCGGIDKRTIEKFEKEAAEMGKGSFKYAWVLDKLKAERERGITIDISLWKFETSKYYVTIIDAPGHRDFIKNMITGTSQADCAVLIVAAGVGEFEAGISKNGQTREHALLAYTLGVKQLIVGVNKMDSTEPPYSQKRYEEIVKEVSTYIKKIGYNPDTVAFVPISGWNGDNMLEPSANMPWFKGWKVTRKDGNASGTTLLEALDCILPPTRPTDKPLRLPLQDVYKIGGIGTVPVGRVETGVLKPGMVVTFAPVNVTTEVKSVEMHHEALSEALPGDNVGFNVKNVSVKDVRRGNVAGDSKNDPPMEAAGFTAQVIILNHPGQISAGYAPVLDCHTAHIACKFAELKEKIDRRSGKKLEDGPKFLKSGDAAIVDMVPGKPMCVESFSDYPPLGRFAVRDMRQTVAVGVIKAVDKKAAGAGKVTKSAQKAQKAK
Procedure, shortened: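 Ribosomes (89 pmol) in 20 mM HEPES pH 7.4, 100 mM KCl, 10 mM MgCl₂, 1 mM DTT with 200 ng poly(U), 2.2 μg eEF1A, 150 μM GDPNP and 200 μM compound, before 10 pmol [¹⁴C]Phe-tRNA^Phe added; 10 min at 37°C; nitrocellulose filtration, scintillation counting.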

HeLa = assay: Inhibition of protein synthesis in human HeLa cells assessed as [35S]cysteine/methionine utilization after 2 hrs by scintillation spectroscopy; assay type: functional, cell-based
Procedure, shortened: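 HeLa cells incubated 2 h with varying compound concentrations plus [³⁵S]cysteine/methionine (translation) or [³H]uridine (transcription). Protein synthesis: scintillation counting of TCA-precipitated protein on PVDF membrane. Transcription: scintillation counting of nucleic acids bound to GF/C glass fibre filter.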

[3] = target: Elongation factor 2 (Homo sapiens) (UniProt P13639); assay: Inhibition of eEF2-mediated tRNA translocation assessed as inhibition of phenylalanyl puromycin formation
Procedure, shortened: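 Set up as eEF1A binding assay but with GTP; 5 min at 37°C, compound added to 200 μM final, 5 min at room temperature, then eEF2, puromycin and GTP added; 10 min at 37°C; ethyl acetate-extractable phenylalanyl-puromycin counted by scintillation.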

Saccharomyces cerevisiae [4] = assay: Antimicrobial activity against Saccharomyces cerevisiae BY686 expressing ribosomal protein cyh2 and harboring mutation in rpl28; assay type: functional, organism-based; procedure, shortened: as §1
MDA-MB-231 = assay: Anticancer activity against human MDA-MB-231 cells after 24 hrs by [3H]thymidine incorporation assay; assay type: functional, cell-based
Saccharomyces cerevisiae [5] = assay: Antimicrobial activity against Saccharomyces cerevisiae JB281; assay type: functional, organism-based; procedure, shortened: as §1
Saccharomyces cerevisiae [6] = assay: Antimicrobial activity against Saccharomyces cerevisiae BY108; assay type: functional, organism-based; procedure, shortened: as §1
HCC2218 = assay: Anticancer activity against human HCC2218 cells after 24 hrs by [3H]thymidine incorporation assay; assay type: functional, cell-based
[7] = Effect on peptidyl transfer assessed as [35S]methionyl-puromycin formation by TLC
HEK-293T [8] = assay: Effect on polyribosome profiling in human HEK293T cells assessed as accumulation of 80S ribosomes at 50 uM after 30 mins by spectrophotometry; assay type: functional, cell-based
Procedure, shortened: (§2)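 HEK 293T cells treated 30 min with compound, then lysed; lysates centrifuged through 15–45% sucrose gradient to give polysome profiles.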

Saccharomyces cerevisiae [9] = assay: Antimicrobial activity against Saccharomyces cerevisiae J407alpha expressing ribosomal protein cyh2 and harboring mutation in rpl28; assay type: functional, organism-based; procedure, shortened: as §1
[10] = Inhibition of [32P]deacetylated phe-tRNA binding to 60S ribosome E-site by footprinting assay
Oryctolagus cuniculus = species on record: Oryctolagus cuniculus; assay: Inhibition of translational activity in rabbit reticulocyte assessed as occurrence of ribosomal arrest at start codon at 200 uM by toeprinting assay; assay type: functional
Procedure, shortened: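 Labelled rabbit β-globin mRNA incubated in rabbit reticulocyte lysate with inhibitor; mixture centrifuged through sucrose gradient, 80S fractions taken to isolate stalled ribosomes; primer extended by AMV reverse transcriptase toward stalled ribosome to map arrest site.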

[11] = target: Elongation factor 2 (Homo sapiens) (UniProt P13639); assay: Inhibition of eEF2-mediated tRNA translocation assessed as decrease in tripeptide (Met-Phe-Phe) formation by TLC
[12] = Binding affinity to 60S ribosome E-site by footprinting assay
Procedure, shortened: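 DMS footprinting of salt-washed 80S ribosomes preincubated 5 min at room temperature with compound, DMS then 5 min at 37°C; rRNA primer extension with AMV reverse transcriptase and [α-³²P]TTP, sequencing gel. For K_D, 300 μl volume at 50 or 100 nM ribosomes titrated with increasing compound.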

HEK-293T [13] = assay: Effect on polyribosome profiling in human HEK293T cells assessed as depletion of polysomes at 50 uM after 30 mins by spectrophotometry; assay type: functional, cell-based; procedure, shortened: as §2
Saccharomyces cerevisiae [14] = assay: Fold resistance, ratio of IC50 for Saccharomyces cerevisiae BY740 expressing ribosomal protein cyh2 and harboring mutation in rpl28 to IC50 for Saccharomyces cerevisiae […]; assay type: functional; procedure, shortened: as §1
Saccharomyces cerevisiae [15] = assay: Antimicrobial activity against Saccharomyces cerevisiae BY724 expressing ribosomal protein cyh2 and harboring mutation in rpl28; assay type: functional, organism-based; procedure, shortened: as §1
[16] = Inhibition of elF4A-mediated renilla luciferase translational activity at 0.02 to 5 uM in presence of CrPV IRES element
HCC1395 = assay: Anticancer activity against human HCC1395 cells after 24 hrs by [3H]thymidine incorporation assay; assay type: functional, cell-based
[17] = target: Elongation factor 2 (Homo sapiens) (UniProt P13639); assay: Inhibition of eEF2-mediated tRNA translocation assessed as induction of dipeptide accumulation by TLC
BT-474 = assay: Anticancer activity against human BT474 cells after 24 hrs by [3H]thymidine incorporation assay; assay type: functional, cell-based
MCF-10A = assay: Anticancer activity against human MCF10A cells after 24 hrs by [3H]thymidine incorporation assay; assay type: functional, cell-based
Saccharomyces cerevisiae [18] = assay: Antimicrobial activity against Saccharomyces cerevisiae BY740 expressing ribosomal protein cyh2 and harboring mutation in rpl28; assay type: functional, organism-based; procedure, shortened: as §1
Saccharomyces cerevisiae [19] = assay: Fold resistance, ratio of IC50 Saccharomyces cerevisiae J407alpha expressing ribosomal protein cyh2 and harboring mutation in rpl28 to IC50 for Saccharomyces cerevisiae J47alpha; assay type: functional; procedure, shortened: as §1
[20] = Effect on polyribosome profiling assessed as accumulation of 80S ribosomes after 15 mins by scintillation spectroscopy; assay type: functional
Procedure, shortened: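 Capped [³²P]-labelled rabbit β-globin RNA incubated in rabbit reticulocyte lysate with compound for 15 min, then centrifuged through 10–35% sucrose gradient.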

Saccharomyces cerevisiae [21] = assay: Fold resistance, ratio of IC50 for Saccharomyces cerevisiae BY724 expressing ribosomal protein cyh2 and harboring mutation in rpl28 to IC50 for Saccharomyces cerevisiae BY108; assay type: functional; procedure, shortened: as §1
[22] = target: Elongation factor 2 (Homo sapiens) (UniProt P13639); assay: Inhibition of eEF2-mediated tRNA translocation assessed as inhibition of polyphenylalanine synthesis at 200 uM after 10 mins by scintillation counting

## C/C(=C\[C@H](C)C(=O)C[C@H](O)CC1CC(=O)NC(=O)C1)[C@@H]1OC(=O)/C=C/CC/C=C/C=C\[C@@H]1C [LACTIMIDOMYCIN]
Saccharomyces cerevisiae [1]
  IC50: 4.6 nM
[2]
  inhibition: inactive
HeLa
  IC50: 37.8 nM
  inhibition: Dose-dependent effect
[3]
  inhibition: Active
Saccharomyces cerevisiae [4]
  IC50: 596 nM
MDA-MB-231
  Activity: Active
Saccharomyces cerevisiae [5]
  IC50: 59 nM
Saccharomyces cerevisiae [6]
  IC50: 488 nM
HCC2218
  Activity: Active
[7]
  Activity: inactive
HEK-293T [8]
  Activity: Active
Saccharomyces cerevisiae [9]
  IC50: 1110 nM
[10]
  inhibition: Active
Oryctolagus cuniculus
  inhibition: Active
[11]
  inhibition: Active
[12]
  Activity: Dose-dependent effect
  Kd: 500 nM
HEK-293T [13]
  Activity: Active
Saccharomyces cerevisiae [14]
  Ratio IC50: 20.5
Saccharomyces cerevisiae [15]
  IC50: 6530 nM
[16]
  inhibition: Active
HCC1395
  Activity: Active
[17]
  inhibition: Active
BT-474
  Activity: Active
MCF-10A
  Activity: Active
Saccharomyces cerevisiae [18]
  IC50: 1210 nM
Saccharomyces cerevisiae [19]
  Ratio IC50: 241
[20]
  Activity: Active
Saccharomyces cerevisiae [21]
  Ratio IC50: 13.4
[22]
  inhibition: Active
